Assay results taken from ChEMBL document CHEMBL2424574, “Structure-activity relationships and pharmacophore model of a noncompetitive pyrazoline containing class of GluN2C/GluN2D selective antagonists” (J Med Chem, 2013).

Tests used:
[1] = target: Ionotropic glutamate receptor NMDA 1/2D (Homo sapiens) (UniProt Q05586+O15399); conditions: Oocyte, 1 uM
Mu-type opioid receptor = Mu-type opioid receptor (Homo sapiens, UniProt P35372); test: Inhibition of mu-type opioid receptor (unknown origin)
Summary of the method: (§1)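 Radioligand panel screening was run through the NIMH Psychoactive Drug Screening Program with compounds at 5 µM.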

[2] = target: 5-hydroxytryptamine receptor 1E (Homo sapiens, UniProt P28566); test: Inhibition of 5HT1E receptor (unknown origin)
Sequence of 5-hydroxytryptamine receptor 1E (P28566 whole entry): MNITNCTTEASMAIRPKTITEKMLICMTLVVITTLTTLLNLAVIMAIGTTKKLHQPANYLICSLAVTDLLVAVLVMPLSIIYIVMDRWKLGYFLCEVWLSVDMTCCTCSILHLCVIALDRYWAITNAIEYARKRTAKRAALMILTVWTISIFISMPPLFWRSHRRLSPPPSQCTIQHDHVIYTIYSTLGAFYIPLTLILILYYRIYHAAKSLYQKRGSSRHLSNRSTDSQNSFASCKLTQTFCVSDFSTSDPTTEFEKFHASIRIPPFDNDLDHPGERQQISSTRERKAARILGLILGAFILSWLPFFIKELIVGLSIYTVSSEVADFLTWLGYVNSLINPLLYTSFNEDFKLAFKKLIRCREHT
Summary of the method: as §1

MDCK [3] = test: Permeability across basolateral to apical side in dog MDCK cells expressing MDR1 assessed as compound recovery at 5 uM after 120 mins by LC-MS/MS analysis; assay type: ADME, cell-based, Canis lupus familiaris; conditions: 2 h
Summary of the method: (§2)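 MDR1-MDCK monolayers grown to confluence on collagen-coated polycarbonate membranes. Assay buffer was HBSS with 10 mM HEPES and 15 mM glucose, pH 7.4, and the receiver side also held 1% BSA. Monolayers were dosed apically (A-to-B) or basolaterally (B-to-A) at 5 μM, 37 °C, 5% CO2. Donor and receiver were sampled at 120 min, in duplicate, by LC-MS/MS (ESI). Papp and percent recovery were calculated from receiver/donor concentrations.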

Liver microsomes [4] = test: Intrinsic clearance in human liver microsomes measured per mg of protein at 1 uM by LC-MS/MS analysis; assay type: ADME, Microsome
Summary of the method: (§3)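 Human liver microsomes 0.5 mg/mL in 100 mM potassium phosphate pH 7.4 with 5 mM MgCl2 and 1 μM test compound. Preincubated 3 min at 37 °C, then started with 1 mM NADPH, with a testosterone control in parallel. Sampled at 0, 10, 20, 30 and 60 min and quenched in cold acetonitrile/water with formic acid and internal standard. Percent remaining by LC-MS/MS (MRM) versus time 0. t1/2 = 0.693/k from the ln-remaining slope; CLint = k/protein concentration.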

Liver microsomes [5] = test: Metabolic stability in human liver microsomes assessed as compound remaining at 1 uM after 60 mins by LC-MS/MS analysis; assay type: ADME, Microsome; conditions: 1 h
Summary of the method: as §3

MDCK [6] = test: Apparent permeability across apical to basolateral side in dog MDCK cells expressing MDR1 at 5 uM after 120 mins by LC-MS/MS analysis; assay type: ADME, cell-based, Canis lupus familiaris; conditions: 2 h
Summary of the method: as §2

Liver microsomes [7] = test: Metabolic stability in human liver microsomes assessed as compound remaining at 1 uM after 20 mins by LC-MS/MS analysis; assay type: ADME, Microsome
Summary of the method: as §3

Liver microsomes [8] = test: Half life in human liver microsomes at 1 uM; assay type: ADME, Microsome
Summary of the method: as §3

Sequence of Mu-type opioid receptor (P35372 whole entry): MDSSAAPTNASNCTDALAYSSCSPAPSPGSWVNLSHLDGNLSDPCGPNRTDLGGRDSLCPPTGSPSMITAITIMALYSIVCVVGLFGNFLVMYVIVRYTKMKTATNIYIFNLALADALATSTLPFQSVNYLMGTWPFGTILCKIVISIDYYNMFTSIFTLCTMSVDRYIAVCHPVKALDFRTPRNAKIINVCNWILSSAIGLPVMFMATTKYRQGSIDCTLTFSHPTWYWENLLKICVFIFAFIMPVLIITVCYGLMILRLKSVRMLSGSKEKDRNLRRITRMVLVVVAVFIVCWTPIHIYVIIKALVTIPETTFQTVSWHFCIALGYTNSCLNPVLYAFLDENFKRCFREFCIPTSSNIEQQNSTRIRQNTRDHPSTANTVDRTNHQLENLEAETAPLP

SMILES	residual activity [1]	Ki (Mu-type opioid receptor)	Ki [2]	Drug recovery (MDCK [3])	CLint (Liver microsomes [4])	Stability (Liver microsomes [5])	Papp (MDCK [6])	Stability (Liver microsomes [7])	t1/2 (Liver microsomes [8])
O=C(O)/C=C/C(=O)N1N=C(c2c(-c3ccc(Br)cc3)c3ccccc3[nH]c2=O)CC1c1ccc(Cl)cc1 (racemic)	3.1%	> 10 µM	> 10 µM						
O=C(O)CCC(=O)N1N=C(c2c(-c3ccc(Cl)cc3)c3ccccc3[nH]c2=O)CC1c1ccc(Cl)cc1 (racemic)				76%	< 20 µL/min/mg	86%	0.47 ×10⁻⁶ cm/s	100%	> 1 h
